# Experimental data published in ChEMBL document CHEMBL3352355, “Synthesis of novel polysubstituted (2SR,4RS)-2-heteroaryltetrahydro-1,4-epoxy-1-benzazepines and cis-2-heteroaryl-4-hydroxytetrahydro-1H-1-benzazepines as antiparasitic agents” (Eur J Med Chem, 2014).
# Assays:
# Trypanosoma cruzi [1] = experiment: Antiparasitic activity against epimastigote stage of Trypanosoma cruzi infected in Vero cells assessed as parasite growth inhibition […] by hemocytometery; assay type: functional, organism-based
# Outline: (§1)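 Exponential-phase T. cruzi Sylvio X10 epimastigotes (LIT medium with hiFCS) or L. (L.) infantum MHOM/BR/74/PP75 promastigotes (RPMI 1640, hemin, HEPES, 10% hiFCS) were exposed to threefold serial dilutions (0.3–300 µg/mL) for 72 h at 28 °C. Viable parasites were counted by hemocytometer with 0.25% eosin yellow. IC50 came from sigmoidal regression, given as mean ± SD.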
# [2] = Cytotoxicity against African green monkey Vero cells; assay type: cell-based; conditions: chlorocebus sabaeus
# Outline: (§2)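 Vero monolayers or THP-1 cells (made adherent with 10 ng/mL PMA), in RPMI 1640 with 10% hiFCS, were exposed to compound (0.3–300 µg/mL) for 72 h at 37 °C, 5% CO2. Viability was measured by MTT, with formazan dissolved in DMSO and read at 580 nm. % cytotoxicity was calculated against untreated cells; CC50 came from sigmoidal regression, given as mean ± SD.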
# [3] = Selectivity index, ratio of CC50 for African green monkey Vero cells to IC50 for epimastigote stage of Trypanosoma cruzi; assay type: functional
# Outline: (§3)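 Selectivity index was calculated as CC50 in Vero (T. cruzi) or THP-1 (L. infantum) cells divided by parasite IC50. Both values came from 72 h mammalian-cell MTT assays and the parasite assays; SI ≥ 3 was defined as parasite-selective.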
# [4] = Selectivity index, ratio of CC50 for African green monkey Vero cells to IC50 for amastigote stage of Trypanosoma cruzi; assay type: functional; outline: as §3
# [5] = Selectivity index, ratio of CC50 for human THP1 cells to IC50 for promastigote stage of Leishmania infantum; assay type: functional, THP-1; outline: as §3
# Leishmania infantum [6] = experiment: Antiparasitic activity against promastigote stage of Leishmania infantum assessed as parasite growth inhibition after 72 hrs by hemocytometery
# Leishmania infantum [7] = experiment: Antiparasitic activity against amastigote stage of Leishmania infantum infected in THP1 cells assessed as parasite growth inhibition after 24 hrs by hemocytometery; assay type: functional, organism-based, THP-1
# Outline: (§4)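 Host cells were Vero for T. cruzi (infected with tissue-derived trypomastigotes) and THP-1 (PMA-transformed, 10 ng/mL) for L. (L.) infantum (infected with late-phase promastigotes), at 1:10 cell:parasite for 24 h. Serial dilutions were given as two doses, the second on day 3 with a medium change. Read-out was % infected cells on methanol-fixed, Giemsa-stained slides (300 cells). IC50 came from sigmoidal regression; experiments in duplicate, concentrations in triplicate.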
# [8] = Cytotoxicity against human THP1 cells; assay type: cell-based; conditions: THP-1 cells; outline: as §2
# Trypanosoma cruzi [9] = experiment: Antiparasitic activity against amastigote stage of Trypanosoma cruzi infected in Vero cells assessed as parasite growth inhibition after 24 hrs by hemocytometery; assay type: functional, organism-based; outline: as §4
# Leishmania infantum [10] = experiment: Antiparasitic activity against promastigote stage of Leishmania infantum infected in THP1 cells assessed as parasite growth inhibition […] by hemocytometery; assay type: functional, organism-based; conditions: THP-1; outline: as §1
# [11] = Leishmania infantum, THP-1, 24 h, read-out: IC50
# [12] = Trypanosoma cruzi, Vero, 24 h, read-out: IC50
smiles,measurement,setting,value
Cc1ccc([C@@H]2C[C@H]3Cc4cc(OC(F)(F)F)ccc4N2O3)o1 (racemic),IC50,Trypanosoma cruzi [1],89.2 µM
same,CC50,[2],414 µM
same,Selectivity Index,[3],4.6
same,Selectivity Index,[4],2
same,Selectivity Index,[5],16.3
same,IC50,Leishmania infantum [6],10.8 µM
same,IC50,Leishmania infantum [7]; [11],> 308 µM
same,CC50,[8],176 µM
same,IC50,Trypanosoma cruzi [9]; [12],212 µM
Cc1ccc([C@@H]2C[C@H](O)Cc3cc(OC(F)(F)F)ccc3N2)o1 (relative stereo),IC50,Trypanosoma cruzi [1],42.7 µM
same,CC50,[2],82.1 µM
same,Selectivity Index,[3],1.9
same,Selectivity Index,[5],9.7
same,IC50,Leishmania infantum [7]; [11],> 102 µM
same,CC50,[8],124 µM
same,IC50,Trypanosoma cruzi [9]; [12],> 102 µM
same,IC50,Leishmania infantum [10],12.8 µM
Fc1ccc2c(c1)C[C@@H]1C[C@@H](c3ccco3)N2O1 (racemic),IC50,Trypanosoma cruzi [1],47.7 µM
same,CC50,[2],> 408 µM
same,Selectivity Index,[3],>8.6
same,Selectivity Index,[4],>5.8
same,Selectivity Index,[5],>14.7
same,IC50,Leishmania infantum [6],83.2 µM
same,IC50,Leishmania infantum [7]; [11],> 136 µM
same,CC50,[8],> 1220 µM
same,IC50,Trypanosoma cruzi [9]; [12],70.1 µM
FC(F)(F)Oc1ccc2c(c1)C[C@@H]1C[C@@H](c3cccs3)N2O1 (racemic),IC50,Trypanosoma cruzi [1],143 µM
same,CC50,[2],> 306 µM
same,Selectivity Index,[3],>2.1
same,Selectivity Index,[4],>4.1
same,Selectivity Index,[5],>1.2
same,IC50,Leishmania infantum [6],256 µM
same,IC50,Leishmania infantum [7]; [11],> 306 µM
same,CC50,[8],> 306 µM
same,IC50,Trypanosoma cruzi [9]; [12],73.9 µM
Cc1ccsc1[C@@H]1C[C@H]2Cc3cc(OC(F)(F)F)ccc3N1O2 (racemic),IC50,Trypanosoma cruzi [1],47.2 µM
same,CC50,[2],61.7 µM
same,Selectivity Index,[3],1.3
same,Selectivity Index,[4],0.3
same,Selectivity Index,[5],>153.9
same,IC50,Leishmania infantum [6],11.4 µM
same,IC50,Leishmania infantum [7]; [11],> 293 µM
same,CC50,[8],> 1760 µM
same,IC50,Trypanosoma cruzi [9]; [12],202 µM
O[C@@H]1Cc2ccccc2N[C@H](c2ccco2)C1 (relative stereo),IC50,Trypanosoma cruzi [1],884 µM
same,CC50,[2],> 1310 µM
same,Selectivity Index,[3],>1.5
same,Selectivity Index,[5],0.3
same,IC50,Leishmania infantum [7]; [11],> 436 µM
same,CC50,[8],236 µM
same,IC50,Trypanosoma cruzi [9]; [12],> 436 µM
same,IC50,Leishmania infantum [10],696 µM
Cc1ccc([C@@H]2C[C@H](O)Cc3cc(F)ccc3N2)o1 (relative stereo),IC50,Trypanosoma cruzi [1],115 µM
same,CC50,[2],823 µM
same,Selectivity Index,[3],7.2
same,Selectivity Index,[5],>8.1
same,IC50,Leishmania infantum [7]; [11],> 383 µM
same,CC50,[8],> 1150 µM
same,IC50,Trypanosoma cruzi [9]; [12],> 383 µM
same,IC50,Leishmania infantum [10],141 µM
Cc1ccsc1[C@@H]1C[C@H](O)Cc2cc(OC(F)(F)F)ccc2N1 (relative stereo),IC50,Trypanosoma cruzi [1],10.7 µM
same,CC50,[2],26.7 µM
same,Selectivity Index,[3],2.5
same,Selectivity Index,[5],5.5
same,IC50,Leishmania infantum [7]; [11],> 97.1 µM
same,CC50,[8],89.7 µM
same,IC50,Trypanosoma cruzi [9]; vero,ND(toxic)
same,IC50,Leishmania infantum [10],16.4 µM
Cc1ccc([C@@H]2C[C@H](O)Cc3ccccc3N2)o1 (relative stereo),IC50,Trypanosoma cruzi [1],120 µM
same,CC50,[2],370 µM
same,Selectivity Index,[3],3.1
same,Selectivity Index,[5],1.4
same,IC50,Leishmania infantum [7]; [11],> 411 µM
same,CC50,[8],262 µM
same,IC50,Trypanosoma cruzi [9]; [12],> 411 µM
same,IC50,Leishmania infantum [10],189 µM
Cc1ccc([C@@H]2C[C@H](O)Cc3cc(OC(F)(F)F)ccc3N2)s1 (relative stereo),IC50,Trypanosoma cruzi [1],65.7 µM
same,CC50,[2],23.9 µM
same,Selectivity Index,[3],0.4
same,Selectivity Index,[5],8.6
same,IC50,Leishmania infantum [7]; thp-1,ND(toxic)
same,CC50,[8],98 µM
same,IC50,Trypanosoma cruzi [9]; vero,ND(toxic)
same,IC50,Leishmania infantum [10],11.3 µM
O[C@@H]1Cc2cc(OC(F)(F)F)ccc2N[C@H](c2cccs2)C1,IC50,Trypanosoma cruzi [1],87.8 µM
same,CC50,[2],20.4 µM
same,Selectivity Index,[3],0.2
same,Selectivity Index,[5],4.4
same,IC50,Leishmania infantum [7]; [11],> 101 µM
same,CC50,[8],61.5 µM
same,IC50,Trypanosoma cruzi [9]; [12],> 101 µM
same,IC50,Leishmania infantum [10],13.8 µM
Cc1ccc([C@@H]2C[C@H](O)Cc3ccccc3N2)s1 (relative stereo),IC50,Trypanosoma cruzi [1],22.8 µM
same,CC50,[2],956 µM
same,Selectivity Index,[3],41.9
same,Selectivity Index,[4],7.3
same,Selectivity Index,[5],5.5
same,IC50,Leishmania infantum [6],111 µM
same,IC50,Leishmania infantum [7]; [11],> 128 µM
same,CC50,[8],608 µM
same,IC50,Trypanosoma cruzi [9]; [12],131 µM
Fc1ccc2c(c1)C[C@@H]1C[C@@H](c3ccc(Br)s3)N2O1 (racemic),IC50,Trypanosoma cruzi [1],34.7 µM
same,CC50,[2],> 295 µM
same,Selectivity Index,[3],>8.5
same,Selectivity Index,[4],>5.4
same,Selectivity Index,[5],>40.6
same,IC50,Leishmania infantum [6],7.3 µM
same,IC50,Leishmania infantum [7]; [11],> 295 µM
same,CC50,[8],> 295 µM
same,IC50,Trypanosoma cruzi [9]; [12],54.6 µM
O=[N+]([O-])c1ccc([C@@H]2C[C@H]3Cc4cc(F)ccc4N2O3)o1 (racemic),IC50,Trypanosoma cruzi [1],29.7 µM
same,CC50,[2],422 µM
same,Selectivity Index,[3],14.2
same,Selectivity Index,[4],1.5
same,Selectivity Index,[5],50.4
same,IC50,Leishmania infantum [6],10.7 µM
same,IC50,Leishmania infantum [7]; [11],> 115 µM
same,CC50,[8],539 µM
same,IC50,Trypanosoma cruzi [9]; [12],284 µM
Cc1ccsc1[C@@H]1C[C@H]2Cc3cc(Cl)ccc3N1O2 (racemic),IC50,Trypanosoma cruzi [1],11.7 µM
same,CC50,[2],183 µM
same,Selectivity Index,[3],15.6
same,Selectivity Index,[4],1.9
same,Selectivity Index,[5],7.7
same,IC50,Leishmania infantum [6],32.3 µM
same,IC50,Leishmania infantum [7]; [11],> 344 µM
same,CC50,[8],250 µM
same,IC50,Trypanosoma cruzi [9]; [12],99 µM
Cc1ccc([C@@H]2C[C@H]3Cc4cc(Cl)ccc4N2O3)o1 (racemic),IC50,Trypanosoma cruzi [1],46.2 µM
same,CC50,[2],1160 µM
same,Selectivity Index,[3],25.1
same,Selectivity Index,[4],3.7
same,Selectivity Index,[5],19.6
same,IC50,Leishmania infantum [6],19.1 µM
same,IC50,Leishmania infantum [7]; [11],> 130 µM
same,CC50,[8],374 µM
same,IC50,Trypanosoma cruzi [9]; [12],312 µM
Cc1ccc([C@@H]2C[C@H]3Cc4ccccc4N2O3)s1 (racemic),IC50,Trypanosoma cruzi [1],147 µM
same,CC50,[2],878 µM
same,Selectivity Index,[3],6
same,Selectivity Index,[4],9.6
same,Selectivity Index,[5],9.6
same,IC50,Leishmania infantum [6],52 µM
same,IC50,Leishmania infantum [7]; [11],> 389 µM
same,CC50,[8],497 µM
same,IC50,Trypanosoma cruzi [9]; [12],91.5 µM
Cc1ccsc1[C@@H]1C[C@H](O)Cc2cc(Cl)ccc2N1 (relative stereo),IC50,Trypanosoma cruzi [1],47.9 µM
same,CC50,[2],200 µM
same,Selectivity Index,[3],4.2
same,Selectivity Index,[4],4.8
same,Selectivity Index,[5],2.5
same,IC50,Leishmania infantum [6],72.9 µM
same,IC50,Leishmania infantum [7]; [11],> 341 µM
same,CC50,[8],181 µM
same,IC50,Trypanosoma cruzi [9]; [12],41.5 µM
Brc1ccc([C@@H]2C[C@H]3Cc4ccccc4N2O3)s1 (racemic),IC50,Trypanosoma cruzi [1],62.2 µM
same,CC50,[2],1800 µM
same,Selectivity Index,[3],28.9
same,Selectivity Index,[4],13.2
same,Selectivity Index,[5],34.7
same,IC50,Leishmania infantum [6],36.1 µM
same,IC50,Leishmania infantum [7]; [11],> 312 µM
same,CC50,[8],1250 µM
same,IC50,Trypanosoma cruzi [9]; [12],137 µM
